Data published in ChEMBL document CHEMBL3580577, “Fragment-based exploration of binding site flexibility in Mycobacterium tuberculosis BioA” (J Med Chem, 2015).

Columns and labels:
[1] = tested on: Mycobacterium tuberculosis; experiment: Antimycobacterial activity against Mycobacterium tuberculosis BioA-UE strain assessed as growth inhibition after 9 days by Whole cell growth assay in presence of 1000 nM biotin; type: functional, organism-based; conditions: 216 h
Method in brief: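 Mtb BioA-underexpressing strain pregrown in Sauton's medium with 1000 nM biotin to OD580 1.0–1.2, washed twice in biotin-free Sauton's medium, and seeded at OD580 0.03 in medium with 1000 nM biotin plus 200 ng/mL anhydrotetracycline. Compounds were tested at 2-fold serial dilutions, 1000 to 3.9 µM final, against no-compound controls. OD read after nine days at 37 °C, in triplicate; MIC calculated from growth.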

[2] = tested on: Mycobacterium tuberculosis; experiment: Inhibition of Mycobacterium tuberculosis N-terminal His-tagged BioA assessed as temperature of denaturation shift by […]
Method in brief: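 Differential scanning fluorimetry with 0.05 mg/mL holo BioA in 25 mM HEPES pH 7.5, 50 mM NaCl, 5× SYPRO Orange, and 5 mM fragment from 200 mM DMSO stock. Heated 55–100 °C in 0.5 °C steps with 60 s dwell. Tm taken at the first-derivative peak; the shift is against the mean of DMSO-only controls on the same plate. Four replicates, mean with standard error.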

[3] = tested on: Mycobacterium tuberculosis; experiment: Antimycobacterial activity against Mycobacterium tuberculosis H37Rv assessed as growth inhibition after 9 days by Whole cell growth assay in presence of 1000 nM biotin; type: functional, organism-based; conditions: 216 h
Method in brief: (§1)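 Virulent H37Rv wild type pregrown in Sauton's medium with 1000 nM biotin to OD580 1.0–1.2, washed twice in biotin-free Sauton's medium, and seeded at OD580 0.03 in biotin-free medium or with 1000 nM biotin added. Compounds were tested at 2-fold dilutions, 1000 to 3.9 µM final, against no-compound controls. OD read after nine days at 37 °C, in triplicate; MIC calculated.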

[4] = Inhibition of Mycobacterium tuberculosis N-terminal His-tagged BioA assessed as dissociation constant by isothermal titration calorimetry
Method in brief: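 Isothermal titration calorimetry at 25 °C in 25 mM HEPES pH 7.5, 50 mM NaCl, with 100 µM PLP-saturated His-tagged BioA (E. coli-expressed) in the cell. Ligand at 1.0, 1.5 or 2.0 mM, DMSO matched, given as 2 µL injections 150 s apart with stirring at 750 rpm. First injection discarded; heats of dilution corrected. KD = 1/KA from curve fit, averaged over three replicates.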

[5] = tested on: Mycobacterium tuberculosis; experiment: Antimycobacterial activity against Mycobacterium tuberculosis H37Rv assessed as growth inhibition after 9 days by Whole cell growth assay; type: functional, organism-based; conditions: 216 h; method in brief: as §1
[6] = Inhibition of Mycobacterium tuberculosis H37Rv N-terminal His-tagged BioA using KAPA substrate by in vitro biochemical assay

| SMILES | IC50 [1] [µM] | ΔTm [2] [°C] | IC50 [3] [µM] | Kd [4] [µM] | IC50 [5] [µM] | IC50 [6] [µM] |
| --- | --- | --- | --- | --- | --- | --- |
| O=C(c1ccccc1)C1CCNCC1 | 260 | 3.6 | 357 | 41.8 | 340 | – |
| NC(=O)c1ccc(-c2ccccn2)s1 | 39.2 | 6.3 | > 1000 | 6.9 | 249 | – |
| NCc1nc2ccccc2s1 | 368 | -6.5 | 304 | 30.3 | 250 | – |
| CNCc1ccc(Cn2cccn2)cc1 | > 1000 | 5.3 | > 1000 | 11.7 | > 1000 | – |
| CC(=O)Nc1ccc2c(c1)C=CC2=O | > 1000 | 3.6 | > 1000 | 21.7 | > 1000 | – |
| O=c1cc(-c2ccccc2F)[nH]c2cc3c(cc12)OCO3 | – | – | – | – | – | 0.44 |
| NC(=O)c1ccc(-n2ccnc2)cc1 | > 1000 | 4.1 | > 1000 | 15 | > 1000 | – |
| NCc1ccc(Cn2cc(Cl)cn2)cc1 | – | -11.9 | – | 6.8 | – | – |
